Reference: ChEMBL document CHEMBL1275408, “A chemical genomic screen in Saccharomyces cerevisiae reveals a role for diphthamidation of translation elongation factor 2 in inhibition of protein synthesis by sordarin” (2008)
Active and inactive are the calls of the source. The rule behind the calls is not given here.

Experiments:
Saccharomyces cerevisiae [1] = test: Antifungal activity against Saccharomyces cerevisiae BY4741 harboring MTF1 YMR228W mutant gene by spectrophotometry; type: functional
In short: (§1)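 Haploid MATa BY4741 KanMX4 deletion strains pinned from frozen stocks into YPD + G418 (150 mg/liter), grown 3 days at 28°C to confluence, then pin-replicated into SC liquid with no drug or sordarin derivative GM193663 (2 ng/ml sensitivity; 62.5 ng/ml resistance). 28°C, OD595 read every 24 h for 5 days; growth scored relative to wild type on same plate and to untreated mutant.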

Saccharomyces cerevisiae [2] = test: Antifungal activity against Saccharomyces cerevisiae BY4741 harboring CPR6 YLR216C mutant gene by spectrophotometry; type: functional
In short: (§2)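 Screen of BY4741 KanMX4 deletion strains pre-grown 3 days at 28°C in YPD with G418 (150 mg/liter), then pinned into liquid SC containing GM193663. The sensitivity screen used 2 ng/ml; the resistance screen used 62.5 ng/ml, with validation at 62.5, 125 and 500 ng/ml. OD595 was read every 24 h over 5 days at 28°C. Growth was scored relative to wild type and to drug-free controls. Retests were at least in duplicate.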

Saccharomyces cerevisiae [3] = test: Antifungal activity against Saccharomyces cerevisiae BY4741 harboring SHE2 YKL130C mutant gene by spectrophotometry; type: functional; in short: as §1
Saccharomyces cerevisiae [4] = test: Antifungal activity against Saccharomyces cerevisiae BY4741 harboring DIA4 YHR011W mutant gene by spectrophotometry; type: functional; in short: as §2
Saccharomyces cerevisiae [5] = test: Antifungal activity against Saccharomyces cerevisiae BY4741 harboring YBR099C mutation by spectrophotometry; type: functional; in short: as §1
Saccharomyces cerevisiae [6] = test: Antifungal activity against Saccharomyces cerevisiae BY4741 harboring SHU2 YDR078C mutant gene by spectrophotometry; type: functional; in short: as §1
Saccharomyces cerevisiae [7] = test: Antifungal activity against Saccharomyces cerevisiae BY4741 harboring DJP1 YIR004W mutant gene by spectrophotometry; type: functional; in short: as §2
Saccharomyces cerevisiae [8] = test: Antifungal activity against Saccharomyces cerevisiae BY4741 harboring MIP1 YOR330C mutant gene by spectrophotometry; type: functional; in short: as §2
Saccharomyces cerevisiae [9] = test: Antifungal activity against Saccharomyces cerevisiae BY4741 harboring ARN2 YHL047C mutant gene by spectrophotometry; type: functional; in short: as §2
Saccharomyces cerevisiae [10] = test: Antifungal activity against Saccharomyces cerevisiae BY4741 harboring ARO3 YDR035W mutant gene by spectrophotometry; type: functional; in short: as §2
Saccharomyces cerevisiae [11] = test: Antifungal activity against Saccharomyces cerevisiae BY4741 harboring SER1 YOR184W mutant gene by spectrophotometry; type: functional; in short: as §1
Saccharomyces cerevisiae [12] = test: Antifungal activity against Saccharomyces cerevisiae BY4741 harboring QRI7 YDL104C mutant gene by spectrophotometry; type: functional; in short: as §1
Saccharomyces cerevisiae [13] = test: Antifungal activity against Saccharomyces cerevisiae BY4741 harboring PRE9 YGR135W mutant gene by spectrophotometry; type: functional; in short: as §1
Saccharomyces cerevisiae [14] = test: Antifungal activity against Saccharomyces cerevisiae BY4741 harboring NAT3 YPR131C mutant gene by spectrophotometry; type: functional; in short: as §1
Saccharomyces cerevisiae [15] = test: Antifungal activity against Saccharomyces cerevisiae BY4741 harboring FUN12 YAL035W mutant gene by spectrophotometry; type: functional; in short: as §2
Saccharomyces cerevisiae [16] = test: Antifungal activity against Saccharomyces cerevisiae BY4741 harboring MSR1 YHR091C mutant gene by spectrophotometry; type: functional; in short: as §1
Saccharomyces cerevisiae [17] = test: Antifungal activity against Saccharomyces cerevisiae BY4741 harboring MRPL11 YDL202W mutant gene by spectrophotometry; type: functional; in short: as §1
Saccharomyces cerevisiae [18] = test: Antifungal activity against Saccharomyces cerevisiae BY4741 harboring MRP20 YDR405W mutant gene by spectrophotometry; type: functional; in short: as §2
Saccharomyces cerevisiae [19] = test: Antifungal activity against Saccharomyces cerevisiae BY4741 harboring RSM19 YNR037C mutant gene by spectrophotometry; type: functional; in short: as §1
Saccharomyces cerevisiae [20] = test: Antifungal activity against Saccharomyces cerevisiae BY4741 harboring DPH5 YLR172C mutant gene by spectrophotometry; type: functional; in short: as §2
Saccharomyces cerevisiae [21] = test: Antifungal activity against Saccharomyces cerevisiae BY4741 harboring NOT5 YPR072W mutant gene assessed as reduction in fungal growth at 2 ng/ml by spectrophotometry; type: functional, organism-based
In short: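 Deletion strains (BY4741 background) pre-grown 3 days at 28°C in YPD + G418 (150 mg/liter), then pin-replicated into SC liquid containing 2 ng/ml GM193663 or no drug. 28°C, OD595 every 24 h over 5 days; growth scored against wild type on same plate and against drug-free mutant control; hits retested at least in duplicate at 2 ng/ml.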

Saccharomyces cerevisiae [22] = test: Antifungal activity against Saccharomyces cerevisiae BY4741 harboring ATP12 YJL180C mutant gene assessed as reduction in fungal growth at 2 ng/ml by spectrophotometry; type: functional, organism-based
In short: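 Haploid BY4741 KanMX4 deletion strains pre-grown in YPD with G418 (150 mg/liter) for 3 days at 28°C. They were then pin-replicated into liquid SC with sordarin derivative GM193663 at 2 ng/ml, or without drug. Plates were incubated at 28°C and OD595 read every 24 h for 5 days. Growth was scored against wild type on the same plate and against the drug-free mutant. Hits were retested at least in duplicate.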

Saccharomyces cerevisiae [23] = test: Antifungal activity against Saccharomyces cerevisiae BY4741 harboring deletion mutation in dph3 gene at 300 to 500 ng/ml after 24 hrs by liquid growth assay; type: functional
Saccharomyces cerevisiae [24] = test: Antifungal activity against Saccharomyces cerevisiae BY4741 assessed as reduction in fungal growth up to 500 ng/ml for 72 hrs by spectrophotometry; type: functional, organism-based
In short: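 BY4741 grown overnight in SC (synthetic complete) medium, then inoculated into microtiter wells of SC medium containing successive twofold dilutions of sordarin starting at 500 ng/ml (range 0–500 ng/ml). Cultures incubated at 28°C, and growth followed as a growth inhibition curve.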

Saccharomyces cerevisiae [25] = test: Antifungal activity against Saccharomyces cerevisiae BY4741 harboring deletion mutation in dph2 gene at 300 to 500 ng/ml after 24 hrs by liquid growth assay; type: functional
Saccharomyces cerevisiae [26] = test: Antifungal activity against Saccharomyces cerevisiae BY4741 harboring deletion mutation in dph4 gene at 100 ng/ml by plate assay; type: functional, organism-based
In short: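 Spot test on solid SC glucose plates with or without 100 ng/ml sordarin. Drops of 10^5 cells plus 10-fold serial dilutions of each dph deletion strain were spotted alongside the parental strain. Plates were incubated at 28°C for 6 days and imaged every 24 h.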

Saccharomyces cerevisiae [27] = test: Antifungal activity against Saccharomyces cerevisiae BY4741 harboring YDL063C mutation in unknown gene by spectrophotometry; type: functional; in short: as §1
Saccharomyces cerevisiae [28] = test: Antifungal activity against Saccharomyces cerevisiae BY4741 harboring DLT1 YMR126C mutant gene by spectrophotometry; type: functional; in short: as §2
Saccharomyces cerevisiae [29] = test: Antifungal activity against Saccharomyces cerevisiae BY4741 harboring YCL042W mutation by spectrophotometry; type: functional; in short: as §1
Saccharomyces cerevisiae [30] = test: Antifungal activity against Saccharomyces cerevisiae BY4741 harboring YBR255W mutation in unknown gene by spectrophotometry; type: functional; in short: as §1
Saccharomyces cerevisiae [31] = test: Antifungal activity against Saccharomyces cerevisiae BY4741 harboring YBR141C mutation in unknown gene by spectrophotometry; type: functional; in short: as §1
Saccharomyces cerevisiae [32] = test: Antifungal activity against Saccharomyces cerevisiae BY4741 harboring SCS22 YBL091C-A mutant gene by spectrophotometry; type: functional; in short: as §1
Saccharomyces cerevisiae [33] = test: Antifungal activity against Saccharomyces cerevisiae BY4741 harboring MOH1 YBL049W mutant gene by spectrophotometry; type: functional; in short: as §2
Saccharomyces cerevisiae [34] = test: Antifungal activity against Saccharomyces cerevisiae BY4741 harboring COX11 YPL132W mutant gene by spectrophotometry; type: functional; in short: as §2
Saccharomyces cerevisiae [35] = test: Antifungal activity against Saccharomyces cerevisiae BY4741 harboring DAL7 YIR031C mutant gene by spectrophotometry; type: functional; in short: as §2

Q: Which MIC (Saccharomyces cerevisiae [1]) does the source give for CO[C@H]1[C@@H](O)[C@H](O)[C@H](OC[C@@]23C[C@@H]4[C@H](C)CC[C@H]4[C@@]4(C=O)CC2C=C(C(C)C)[C@@]34C(=O)O)O[C@@H]1C [SORDARIN] here?
A: > 0.125 µg/mL

Q: And the MIC (Saccharomyces cerevisiae [2])?
A: > 0.125 µg/mL

Q: What about the MIC (Saccharomyces cerevisiae [3]) of the same molecule?
A: > 0.125 µg/mL

Q: What about the MIC (Saccharomyces cerevisiae [4]) of the same molecule?
A: > 0.0625 µg/mL

Q: And the MIC (Saccharomyces cerevisiae [5])?
A: > 0.5 µg/mL

Q: What about the MIC (Saccharomyces cerevisiae [6]) of the same molecule?
A: > 0.5 µg/mL

Q: And the MIC (Saccharomyces cerevisiae [7])?
A: > 0.5 µg/mL

Q: And the MIC (Saccharomyces cerevisiae [8])?
A: > 0.5 µg/mL

Q: What about the MIC (Saccharomyces cerevisiae [9]) of the same molecule?
A: > 0.5 µg/mL

Q: And the MIC (Saccharomyces cerevisiae [10])?
A: > 0.5 µg/mL

Q: And the MIC (Saccharomyces cerevisiae [11])?
A: > 0.5 µg/mL

Q: What about the MIC (Saccharomyces cerevisiae [12]) of the same molecule?
A: > 0.125 µg/mL

Q: What about the MIC (Saccharomyces cerevisiae [13]) of the same molecule?
A: > 0.5 µg/mL

Q: What about the MIC (Saccharomyces cerevisiae [14]) of the same molecule?
A: > 0.0625 µg/mL

Q: And the MIC (Saccharomyces cerevisiae [15])?
A: > 0.125 µg/mL

Q: And the MIC (Saccharomyces cerevisiae [16])?
A: > 0.125 µg/mL

Q: And the MIC (Saccharomyces cerevisiae [17])?
A: > 0.0625 µg/mL

Q: And the MIC (Saccharomyces cerevisiae [18])?
A: > 0.5 µg/mL

Q: And the MIC (Saccharomyces cerevisiae [19])?
A: > 0.5 µg/mL

Q: And the MIC (Saccharomyces cerevisiae [20])?
A: > 0.5 µg/mL

Q: And the Activity (Saccharomyces cerevisiae [21])?
A: Active

Q: And the Activity (Saccharomyces cerevisiae [22])?
A: Active

Q: And the Activity (Saccharomyces cerevisiae [23])?
A: 50%

Q: What about the Activity (Saccharomyces cerevisiae [24]) of the same molecule?
A: Active

Q: What about the Activity (Saccharomyces cerevisiae [25]) of the same molecule?
A: 50%

Q: What about the MIC (Saccharomyces cerevisiae [26]) of the same molecule?
A: inactive

Q: What about the MIC (Saccharomyces cerevisiae [27]) of the same molecule?
A: > 0.125 µg/mL

Q: What about the MIC (Saccharomyces cerevisiae [28]) of the same molecule?
A: > 0.125 µg/mL

Q: What about the MIC (Saccharomyces cerevisiae [29]) of the same molecule?
A: > 0.125 µg/mL

Q: What about the MIC (Saccharomyces cerevisiae [30]) of the same molecule?
A: > 0.5 µg/mL

Q: And the MIC (Saccharomyces cerevisiae [31])?
A: > 0.5 µg/mL

Q: And the MIC (Saccharomyces cerevisiae [32])?
A: > 0.5 µg/mL

Q: And the MIC (Saccharomyces cerevisiae [33])?
A: > 0.5 µg/mL

Q: And the MIC (Saccharomyces cerevisiae [34])?
A: > 0.125 µg/mL

Q: And the MIC (Saccharomyces cerevisiae [35])?
A: > 0.125 µg/mL
